Drawing on ChEMBL document CHEMBL1122033, “Chemistry and hypoglycemic activity of N-[[(Dialkylamino)alkoxy]phenyl]benzamidines” (J Med Chem, 1982), this text covers LD50, Reduction and Change for six compounds.

SMILES strings stand for the structures. “And” between values parts separate entries of the source, which are not always exact repeats. Equal entries are not always repeated.

Series [1] is described as follows: Lethal dose required to produce 50% lethality in male and female carworth farms CF-1 strain mice weighing 16-25 g administered intraperitoneally. The format is toxicity, organism-based. The note with it: both, CF-1, mouse, in vivo, ip. The gist of the method:
(§1)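 Four mice per dose level. Drug dissolved in distilled water and suspended in 0.5% carboxymethylcellulose or 0.5% gelatin, with pH adjusted by 1 N HCl or 1 N NaOH where the drug tolerated it. Doses logarithmically spaced, given orally or intraperitoneally. Mice observed 7 days after dosing. LD50 derived by the Bliss method, expressed in mg/kg.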

The subject of series [2] is Rattus norvegicus. Briefly: Evaluated in glucose primed, adrenalectomized rat for the percentage reduction in blood glucose level as compared to pretreatment blood glucose values at a dose of 25 mg of free base / kg body weight administered orally. The class given is functional. The gist of the method: (§2)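 Male Sprague–Dawley rats were adrenalectomized 7 days before testing, fasted 16 h, and given 100 mg glucose s.c. per rat. Drug was given orally at once; controls received an equal volume of saline. Blood was taken by cardiac puncture after 2 h. Percent reduction in blood glucose is versus pretreatment values.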

Series [3] deals with Rattus norvegicus. Briefly: Evaluated in alloxanized, diabetic rat for the percentage reduction in blood glucose level as compared to pretreatment blood glucose values at a dose of 150 mg of free base / kg body weight administered orally. The format is functional. The gist of the method:
(§3)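 Three days later, rats positive for urine glucose (reagent strip) formed groups of six. Tail-vein blood was taken before oral dosing and again at 5 h. Percent reduction is versus pretreatment glucose.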

For series [4], the system named is Cavia porcellus. Description: Evaluated in normal, fasted guinea pig for the percentage reduction in blood glucose level as compared to pretreatment blood glucose values at a dose of 100 mg of free base / kg body weight administered orally.
Series [5] has as its system Rattus norvegicus. Description: Blood sugar lowering (hypoglycemic activity) in the glucose-primed rat at a dose of 100 mg/kg; Decrease in blood sugar level. The format is functional. The gist of the method:
(§4)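 Male Sprague–Dawley rats, 140–150 g, groups of six, fasted 16 h. Each rat got 100 mg glucose s.c. in 0.5 mL isotonic NaCl, then the test agent at once orally as an aqueous carboxymethylcellulose suspension (0.5 mL); controls got vehicle. At 2 h, under light ether, blood was taken by cardiac puncture. Glucose was read by Autoanalyzer (Hoffman method). Values are percent difference from vehicle controls.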

Series [6] concerns Monkey. Briefly: Evaluated in normal, fasted monkey for the percentage reduction in blood glucose level as compared to pretreatment blood glucose values at a dose of 50 mg of free base / kg body weight administered orally. The class given is functional, Cercopithecidae. The gist of the method:
(§5)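 Male and female rhesus monkeys (2–3 kg) were food-deprived, with water, for 18 h. Pretreatment blood was taken from the popliteal vein. Dosing was oral by stomach tube, with repeat sampling 5 h post-dose. Results are percent reduction in blood glucose relative to pretreatment values.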

For series [7], the system named is Rattus norvegicus. Briefly: Evaluated in alloxanized, diabetic rat for the percentage reduction in blood glucose level as compared to pretreatment blood glucose values at a dose of 100 mg of free base / kg body weight administered orally. The class given is functional. The gist of the method:
as §3

Series [8] deals with Monkey. Briefly: Evaluated in normal, fasted monkey for the percentage reduction in blood glucose level as compared to pretreatment blood glucose values at a dose of 60 mg of free base / kg body weight administered orally. The class given is functional, Cercopithecidae. The gist of the method: as §5
A short description of series [9]: (§6) Lethal dose required to produce 50% lethality in male and female carworth farms CF-1 strain mice weighing 16-25 g administered orally. The class given is toxicity, organism-based. The note with it: both, CF-1, mouse, in vivo, po. The gist of the method:
as §1

Series [10] deals with Rattus norvegicus. Description: Evaluated in glucose-primed, fasted rat for the percentage reduction in blood glucose level as compared to control groups at a dose of 100 mg of free base / kg body weight administered orally. The class given is functional. The procedure, abridged:
as §4

The test system of series [11] is Rattus norvegicus. Description: Evaluated in glucose-primed, fasted rat for the percentage reduction in blood glucose level as compared to control groups at a dose of 50 mg of free base / kg body weight administered orally. The class given is functional. The gist of the method: as §4
The test system of series [12] is Monkey. Briefly: Evaluated in normal, fasted monkey for the percentage reduction in blood glucose level as compared to pretreatment blood glucose values at a dose of 25 mg of free base / kg body weight administered orally. The format is functional, Cercopithecidae. The procedure, abridged:
as §5

In series [13] the test system is Rattus norvegicus. Description: Evaluated in glucose-primed, fasted rat for the percentage reduction in blood glucose level as compared to control groups at a dose of 150 mg of free base / kg body weight administered orally. The format is functional. The procedure, abridged:
as §4

Series [14] is described as follows: Dose that produces lethality in 50% (LD50) of male and female carworth farms CF-1 strain mice weighing 16-25 g intraperitoneal (ip) route of administration. The class given is ADME, organism-based. The note with it: both, CF-1, mouse, in vivo. The gist of the method:
as §1

Series [15] in a line: Dose that produces lethality in 50% (LD50) of male and female carworth farms CF-1 strain mice weighing 16-25 g oral (po) route of administration. The class given is ADME, organism-based. The note with it: both, CF-1, mouse, in vivo. The gist of the method:
as §1

The nature of series [16]: Lethality in 50% (LD50) of male and female CF-1 strain mice weighing 16-25g, intraperitoneal administration. The format is ADME, organism-based. The note with it: both, CF-1, mouse, in vivo, ip. The gist of the method:
as §1

Series [17] deals with Rattus norvegicus. Briefly: Compound was evaluated for the blood sugar lowering (hypoglycemic activity) in the glucose-primed rat at a dose of 100 mg/kg; Increase in blood sugar level. The class given is functional. The procedure, abridged:
as §4

For series [18], the system named is Rattus norvegicus. Description: Evaluated for the blood sugar lowering (hypoglycemic activity ) in the glucose-primed rat at a dose of 100 mg/kg. The class given is functional. The procedure, abridged: as §4
In series [19] the test system is Cavia porcellus. Briefly: Evaluated in normal, fasted guinea pig for the percentage reduction in blood glucose level as compared to pretreatment blood glucose values at a dose of 100 mg of free base / kg body weight administered orally. The format is functional. The gist of the method:
(§7)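 Male and female Hartley guinea pigs, 450–500 g, were food-deprived (water allowed) 18 h and split by sex into groups of four. A zero-time blood sample was taken by cardiac puncture, then drug was given, and blood was drawn again 5 h later. Percent reduction in blood glucose is relative to pretreatment values.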

A short description of series [20]: as §6. The note with it: both, CF-1, rat, in vivo, po.
The subject of series [21] is Rattus norvegicus. Description: Evaluated in alloxanized, diabetic rat for the percentage reduction in blood glucose level as compared to pretreatment blood glucose values at a dose of 200 mg of free base / kg body weight administered orally. The class given is functional. The procedure, abridged:
as §3

The subject of series [22] is Monkey. Briefly: Evaluated in normal, fasted monkey for the percentage reduction in blood glucose level as compared to pretreatment blood glucose values at a dose of 70 mg of free base / kg body weight administered orally. The format is functional, Cercopithecidae. The gist of the method: as §5
The subject of series [23] is Rattus norvegicus. Briefly: Evaluated in glucose-primed, fasted rat for the percentage reduction in blood glucose level as compared to control groups at a dose of 25 mg of free base / kg body weight administered orally. The class given is functional. The gist of the method:
as §4

The subject of series [24] is Rattus norvegicus. Briefly: Evaluated in glucose-primed, fasted rat for the percentage reduction in blood glucose level as compared to control groups at a dose of 10 mg of free base / kg body weight administered orally. The class given is functional. The procedure, abridged:
as §4

Series [25] deals with Rattus norvegicus. Description: Compound was evaluated for the blood sugar lowering (hypoglycemic activity ) in the glucose-primed rat at a dose of 50 mg of base/kg. The class given is functional. The gist of the method: as §4
Series [26] deals with Cavia porcellus. Briefly: Evaluated in normal, fasted guinea pig for the percentage reduction in blood glucose level after 5 hr as compared to pretreatment blood glucose values at a dose of 100 mg of free base / kg body weight administered orally. The format is functional. The gist of the method:
as §7

The subject of series [27] is Monkey. Briefly: Evaluated in normal, fasted monkey for the percentage reduction in blood glucose level after 5 hr as compared to pretreatment blood glucose values at a dose of 40 mg of free base / kg body weight administered orally. The format is functional, Cercopithecidae. The gist of the method:
as §5

The subject of series [28] is Cavia porcellus. Briefly: Evaluated in normal, fasted guinea pig for the percentage reduction in blood glucose level after 5 hr as compared to pretreatment blood glucose values at a dose of 160 mg of free base / kg body weight administered orally. The class given is functional. The procedure, abridged: as §7
In series [29] the test system is Cavia porcellus. Description: Evaluated in normal, fasted guinea pig for the percentage reduction in blood glucose level after 5 hr as compared to pretreatment blood glucose values at a dose of 125 mg of free base / kg body weight administered orally. The format is functional. The gist of the method:
as §7

Series [30] relates to Rattus norvegicus. Briefly: Evaluated in glucose-primed, fasted rat for the percentage reduction in blood glucose level after 2 h as compared to control groups at a dose of 25 mg of free base / kg body weight administered orally. The class given is functional. The procedure, abridged: as §4
Series [31] has as its system Monkey. Briefly: Evaluated in normal, fasted monkey for the percentage reduction in blood glucose level after 5 hr as compared to pretreatment blood glucose values at a dose of 20 mg of free base / kg body weight administered orally. The format is functional, Cercopithecidae. The gist of the method: as §5
Series [32] concerns Rattus norvegicus. Briefly: Evaluated in glucose primed, adrenalectomized rat for the percentage reduction in blood glucose level after 2 hr as compared to pretreatment blood glucose values at a dose of 20 mg of free base / kg body weight administered orally. The class given is functional. The procedure, abridged:
as §2

In series [33] the test system is Rattus norvegicus. Description: Evaluated in glucose primed, adrenalectomized rat for the percentage reduction in blood glucose level after 2 hr as compared to pretreatment blood glucose values at a dose of 10 mg of free base / kg body weight administered orally. The format is functional. The procedure, abridged: as §2
Series [34] has as its system Rattus norvegicus. Description: Evaluated in glucose-primed, fasted rat for the percentage reduction in blood glucose level after 2 hr as compared to control groups at a dose of 250 mg of free base / kg body weight administered orally. The format is functional. The procedure, abridged:
as §4

For series [35], the system named is Rattus norvegicus. Description: Evaluated in glucose-primed, fasted rat for the percentage reduction in blood glucose level after 2 hr as compared to control groups at a dose of 500 mg of free base / kg body weight administered orally. The class given is functional. The procedure, abridged: as §4
The subject of series [36] is Rattus norvegicus. Description: Evaluated in glucose-primed, fasted rat for the percentage reduction in blood glucose level after 2 hr as compared to control groups at a dose of 10 mg of free base / kg body weight administered orally. The format is functional. The gist of the method: as §4
Series [37] has as its system Cavia porcellus. Description: Evaluated in normal, fasted guinea pig for the percentage reduction in blood glucose level after 5 hr as compared to pretreatment blood glucose values at a dose of 150 mg of free base / kg body weight administered orally. The class given is functional. The procedure, abridged: as §7

For orientation: LD50 means the dose at which mortality reaches 50%. As to `Br.CC(C)N(CCOc1ccc(N/C(=N\c2ccccc2)c2ccccc2)cc1)C(C)C`, the results for the LD50 in [1] and in series [9] were 273 mg/kg and 900 mg/kg, respectively. For the same compound, the Reduction in series [2] is listed as 33.4%; in series [3], 37.3%; in series [4], 10.6%; in series [6], 31.9%; in [7], 16.5%; in [8] it was 45%. For the same compound, the Reduction in series [10] is reported as 31.2%; in series [11], 12.9%; in series [12], 0%; in [13], 32%. The same compound had a Change in series [5] of 31.2%.
In series [5], `CC(C)N(CCc1ccc(/C(=N\c2ccccc2)Nc2ccccc2)cc1)C(C)C.Cl` showed a Change of 32.4%. Further, the LD50 amounted to 160 mg/kg in series [14] and 587 mg/kg in series [15].
Regarding `Br.c1ccc(/N=C(\Nc2ccc(OCCN3CCCC3)cc2)c2ccccc2)cc1`, the LD50 in series [16] was 117 mg/kg; in series [15] it was 500 mg/kg. Besides, the Change in series [17] turned out to be 35%.
As for `CC(C)N(CCOc1ccc(N/C(=N\c2cccc(C(F)(F)F)c2)c2ccccc2)cc1)C(C)C.Cl`, the median lethal dose (LD50) was determined as 400 mg/kg in [16] and 1000 mg/kg in [15]. The same compound displayed a Change in series [18] of 0%.
On to `Br.CC(C)N(CCCOc1ccc(N/C(=N\c2ccccc2)c2ccccc2)cc1)C(C)C`, for which the results for the LD50 in series [1] and in series [20] were 140 mg/kg and 347 mg/kg, respectively. Moreover, the Reduction in series [2] was 30.6%; in [19], 33.5% and 20%; in series [6], 26.5%; in series [7], 15%; in [21], 21.5%; in series [22] it was 39%. The Reduction in series [23] was found to be 21.2%; in series [8], 32.3%; in [24] it was 10.9%; in series [11] it was 32.2%; in series [12], 0%. Besides, in series [25], the Change is 32.2%.
Regarding `Cc1ccc(S(=O)(=O)NC(=O)NN2CCCCCC2)cc1` [TOLAZAMIDE], the Reduction in series [26] is 33.5%; in [27] it was 26.7%; in series [28], 25%; in series [29], 26.7%; in [30], 50%; in series [31], 11%. Moreover, the Reduction came to 0% in series [7]; 85.6% in series [32]; 75.8% in [33]; 42.9% in series [34]; 51.1% in series [35]; 28.1% in series [36]. The Reduction in series [37] was determined as 30.4%.
